ChEMBL document CHEMBL3045252, “Stereoselective syntheses of all stereoisomers of lariciresinol and their plant growth inhibitory activities” (J Agric Food Chem, 2011)

How the values were obtained:
[1] = test system: Lolium multiflorum; test: Plant growth regulatory activity in Lolium multiflorum (Italian ryegrass ) assessed as inhibition of shoot length at 1x10'-3 M at 20 degC measured after 5 days; format: functional; settings: 120 h, read-out: GI
How it was run: (§1)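 Paper was pre-wetted with 500 μL acetone solution (6.0 × 10^-3 to 6.0 × 10^-8 M) and dried, then 3 mL water added to a final 1.0 × 10^-3 to 1.0 × 10^-8 M. Sealed dishes kept dark at 20 °C. Root and shoot lengths read against a negative control. Mean ± SEM; three experiments below 10^-3 M. One-way ANOVA with Tukey post-test.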

[2] = test system: Lactuca sativa; test: Plant growth regulatory activity in lettuce Lactuca sativa (lettuce) assessed as inhibition of root growth at 1 mM at 20 degC measured after 3 days; format: functional; settings: 72 h, read-out: GI
How it was run: (§2)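 Paper was treated with acetone solution and dried, then 3 mL water added to a final 1 × 10^-3 M. Sealed dishes kept dark at 20 °C. Root and shoot lengths expressed as growth relative to the negative control. Mean ± SEM. One-way ANOVA with Tukey post-test.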

[3] = test system: Lactuca sativa; test: Plant growth regulatory activity in lettuce Lactuca sativa (lettuce) assessed as inhibition of shoot length at 1 mM at 20 degC measured after 3 days; format: functional; settings: 72 h, read-out: GI; how it was run: as §2
[4] = test system: Lolium multiflorum; test: Plant growth regulatory activity in Lolium multiflorum (Italian ryegrass) assessed as inhibition of root growth at 1x10'-3 M at 20 degC measured after 5 days; format: functional; settings: 120 h, read-out: GI; how it was run: as §1
[5] = test system: Lolium multiflorum; test: Plant growth regulatory activity in Lolium multiflorum (Italian ryegrass) assessed as stimulation of root growth up to 10'--4 to 10^-7 M at 20 degC measured after 5 days; format: functional; how it was run: as §1
[6] = test system: Lolium multiflorum; test: Inhibition of germination in Lolium multiflorum (Italian ryegrass) seed assessed as growth rate of germinated grass root; format: functional
[7] = test system: Lolium multiflorum; test: Inhibition of seed germination in Lolium multiflorum (Italian ryegrass) seed assessed as seed germination rate (reference value: 90.3 +/- 1.40%); format: functional
[8] = test system: Lolium multiflorum; test: Toxicity in italian ryegrass Lolium multiflorum (Italian ryegrass) assessed as adverse effect up to 10^-7 M; format: organism-based; settings: in vivo
[9] = test system: Lolium multiflorum; test: Plant growth regulatory activity in Lolium multiflorum (Italian ryegrass) assessed as inhibition of shoot length at 1 mM at 20 degC measured after 5 days; format: functional; settings: 120 h, read-out: GI; how it was run: as §1

## COc1cc(C[C@@H]2CO[C@H](c3ccc(O)c(OC)c3)[C@@H]2CO)ccc1O
[1]
  inhibition of growth at 1000 µM: < 23%
[2]
  inhibition of growth at 1000 µM: -20.7%
[3]
  inhibition of growth at 1000 µM: -1.6%
[4]
  inhibition of growth at 1000 µM: -30%

## COc1cc(C[C@H]2CO[C@H](c3ccc(O)c(OC)c3)[C@@H]2CO)ccc1O
[5]
  Activity: 20%
[2]
  inhibition of growth at 1000 µM: -20.7%
[3]
  inhibition of growth at 1000 µM: -1.6%
[6]
  inhibition (INH): -35.4%
[7]
  inhibition (INH): 72.5%
[4]
  inhibition of growth at 1000 µM: -48.2%

## COc1cc(C[C@@H]2CO[C@@H](c3ccc(O)c(OC)c3)[C@H]2CO)ccc1O
[3]
  inhibition of growth at 1000 µM: -32.3%

## COc1cc(C[C@H]2CO[C@@H](c3ccc(O)c(OC)c3)[C@@H]2CO)ccc1O
[2]
  inhibition of growth at 1000 µM: -20.7%
[3]
  inhibition of growth at 1000 µM: -1.6%
[8]
  Activity: Non-toxic

## COc1cc(C[C@@H]2CO[C@H](c3ccc(O)c(OC)c3)[C@H]2CO)ccc1O
[2]
  inhibition of growth at 1000 µM: -20.7%
[3]
  inhibition of growth at 1000 µM: -1.6%
[8]
  Activity: Non-toxic

## COc1cc(C[C@H]2CO[C@@H](c3ccc(O)c(OC)c3)[C@H]2CO)ccc1O
[1]
  inhibition of growth at 1000 µM: < 23%
[2]
  inhibition of growth at 1000 µM: -20.7%
[3]
  inhibition of growth at 1000 µM: -1.6%
[4]
  inhibition of growth at 1000 µM: -30%

## COc1cc(C[C@@H]2CO[C@@H](c3ccc(O)c(OC)c3)[C@@H]2CO)ccc1O [(-)-Lariciresinol]
[2]
  inhibition of growth at 1000 µM: -8.2%
[9]
  inhibition of growth at 1000 µM: -17.1%
[3]
  inhibition of growth at 1000 µM: -13.3%
[6]
  inhibition (INH): -57.2%
[7]
  inhibition (INH): 80%
[4]
  inhibition of growth at 1000 µM: -44.3%

## COc1cc(C[C@H]2CO[C@H](c3ccc(O)c(OC)c3)[C@H]2CO)ccc1O [LARICIRESINOL]
[2]
  inhibition of growth at 1000 µM: -14.4%
[3]
  inhibition of growth at 1000 µM: -22%
[6]
  inhibition (INH): -40.7%
[7]
  inhibition (INH): 72.5%
[4]
  inhibition of growth at 1000 µM: -29.3%
